The results in this text go back to ChEMBL document CHEMBL4665761, “Optimizing the Benefit/Risk of Acetyl-CoA Carboxylase Inhibitors through Liver Targeting” (J Med Chem, 2020).

The target in data set [1] is T1, OATP1B3 (Homo sapiens, UniProt Q9NPD5).
T1 sequence (Q9NPD5 whole entry): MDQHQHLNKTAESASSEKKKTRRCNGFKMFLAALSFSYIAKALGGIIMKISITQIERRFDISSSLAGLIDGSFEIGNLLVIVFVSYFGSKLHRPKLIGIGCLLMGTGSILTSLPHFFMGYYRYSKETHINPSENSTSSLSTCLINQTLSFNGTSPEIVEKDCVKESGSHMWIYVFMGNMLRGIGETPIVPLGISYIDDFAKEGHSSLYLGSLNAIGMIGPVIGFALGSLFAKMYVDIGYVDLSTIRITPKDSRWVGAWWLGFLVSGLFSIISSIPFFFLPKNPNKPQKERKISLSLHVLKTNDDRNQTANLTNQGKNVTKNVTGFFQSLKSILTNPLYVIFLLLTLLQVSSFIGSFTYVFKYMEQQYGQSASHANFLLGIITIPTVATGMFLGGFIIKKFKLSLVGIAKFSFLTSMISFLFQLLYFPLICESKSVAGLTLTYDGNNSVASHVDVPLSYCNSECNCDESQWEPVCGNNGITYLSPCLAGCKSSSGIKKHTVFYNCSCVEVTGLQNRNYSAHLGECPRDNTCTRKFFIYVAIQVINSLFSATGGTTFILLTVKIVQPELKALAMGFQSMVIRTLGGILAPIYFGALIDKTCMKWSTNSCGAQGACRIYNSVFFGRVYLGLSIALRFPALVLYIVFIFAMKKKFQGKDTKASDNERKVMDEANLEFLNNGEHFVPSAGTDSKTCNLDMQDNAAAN
The data set can be described thus: Substrate activity at human OATP1B3 stably expressed in HEK293 cells assessed as ratio of total to passive cellular uptake at 1 uM incubated for 5 mins by LC/MS-MS analysis. In kind it is ADME, cell-based. Particulars: HEK293 cells stably expressing human OATP1B3. In short, it runs like this:
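Transfected versus parental HEK293 cells exposed at 1 µM for 5 min at 37 °C. Ratio is total (transfected) over passive (parental) uptake; >2 denotes substrate.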

A short description of data set [2]: Inhibition of DNL in Sprague-Dawley rat assessed as reduction in DNL level in lung at 300 mg/kg, po pretreated with 1 hr followed by [14C]-acetate treatment and measured after 1 hr relative to control. It is filed as functional. The following applies: time 2 hrs. The essentials: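 Sprague-Dawley rats given single oral doses of 0.03–300 mg/kg in 0.5% methyl cellulose vehicle, n = 16 per dose. Read-out is incorporation of 14C-acetate into lipids in liver, bone marrow and lung, measured at 2 h post-dose relative to vehicle. Data are mean ± SEM. EC50 is reported with a 95% confidence interval.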

Data set [3] has as its target Organic anion transporter 3 (Homo sapiens, UniProt Q8TCC7). The data set can be described thus: Inhibition of human SLC22A8 expressed in HEK293 cells in presence of para-aminohippuric acid/metformin. It is filed as cell-based.
Data set [4] can be described thus: Drug uptake in human hepatocytes assessed as passive diffusion clearance at 1 uM up to 15 mins in presence of rifamycin SV by LC-MS/MS analysis. In kind it is ADME, cell-based, Hepatocyte. The following applies: 0.25 h.
Data set [5] deals with Acetyl-CoA carboxylase 1 (Rattus norvegicus, UniProt P11497). The data set can be described thus: Inhibition of rat ACC1 using acetyl-CoA as substrate incubated for 20 mins in presence of [14C]O3 by liquid scintillation counting method. In short, it runs like this:
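Radioenzymatic assay with purified ACC isozymes, measuring [14C]-bicarbonate incorporation into [14C]-malonyl-CoA. Mode of inhibition taken from substrate concentration-dependence experiments varying ATP or carbonate. IC50 dose-response run at saturating ATP.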

Data set [6] is described as follows: Half life in cynomolgus monkey plasma at 1 mg/kg, iv and measured up to 72 hrs by LC/MS-MS analysis. In kind it is ADME, organism-based, Macaca fascicularis. The essentials: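 Cynomolgus monkeys dosed 1 mg/kg IV as the tris salt in 2% N-methylpyrrolidone/98% sulfobutylether-β-cyclodextrin (12.5%) in 50 mM TRIS, pH 8.0, or PO as the tris salt. Plasma was analysed by LC-MS/MS, n = 2. CL = IV dose/AUC; Vss = dose/(AUC × elimination rate constant); Cmax taken from observed data.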

Organic anion transporter 3, sequence (Q8TCC7 whole entry, the tested form may be a part): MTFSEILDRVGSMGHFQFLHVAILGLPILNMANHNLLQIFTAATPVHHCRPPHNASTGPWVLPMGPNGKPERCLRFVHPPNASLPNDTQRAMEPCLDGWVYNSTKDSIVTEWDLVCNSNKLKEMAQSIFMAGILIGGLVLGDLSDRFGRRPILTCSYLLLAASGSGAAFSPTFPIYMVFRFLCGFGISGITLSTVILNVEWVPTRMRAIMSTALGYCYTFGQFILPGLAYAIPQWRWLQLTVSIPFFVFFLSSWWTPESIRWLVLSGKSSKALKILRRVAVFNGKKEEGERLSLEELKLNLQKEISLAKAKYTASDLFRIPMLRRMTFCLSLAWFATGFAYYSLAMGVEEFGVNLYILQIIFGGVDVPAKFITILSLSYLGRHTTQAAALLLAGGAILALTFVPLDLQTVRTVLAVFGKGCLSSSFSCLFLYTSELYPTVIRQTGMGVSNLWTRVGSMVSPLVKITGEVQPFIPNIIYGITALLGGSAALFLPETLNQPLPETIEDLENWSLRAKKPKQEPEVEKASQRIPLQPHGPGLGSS

Take `COc1cc(C(=O)N2CCC3(CC2)CC(=O)c2nn(C(C)(C)C)cc2O3)cc(-c2ccc(C(=O)O)cc2)n1`: in data set [1], the uptake ratio at 5 min, 1 µM worked out at 3.3.
In the case of `COc1cc(C(=O)N2CCC3(CC2)CC(=O)c2c(cnn2C(C)C)C3)cc(-c2ccc(C(=O)O)cc2)n1` [CLESACOSTAT], the inhibition in vivo at 300 mg/kg in data set [2] stood at 29%. Further, the IC50 in data set [3] was over 30000 nM; in data set [5] it was 7.53 nM. Besides, the CLH in data set [4] is 2.7 µL/min/mg. The compound further had a half-life in data set [6] of 11 h.
